# Data reported in ChEMBL document CHEMBL1121886, “Synthesis and antineoplastic activity of mitosene analogues of the mitomycins” (J Med Chem, 1981).
# Experiments:
# [1] = system: P388; experiment: Optimal dose effective against P388 murine leukemia in mice; format: functional, Mus musculus
# Outline: (§1)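 P388 ascites cells (10⁶) were implanted in CDF₁ female mice. Six mice per dose were dosed on day 1 only; 10 controls received saline, and mitomycin C reference groups had six mice per dose. %T/C = MST treated/control × 100. The optimal dose gave the maximum %T/C. MED is the dose giving %T/C 125. TR = optimal dose/MED.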
# [2] = system: P388; experiment: (Percentage) Maximum effect on life span of control group of mice for mytomycin C at its optimal dose; format: functional, Mus musculus
# Outline: (§2)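 CDF₁ female mice were implanted with 10⁶ P388 ascites cells and dosed on day 1 only, six mice per dose. There were 10 saline-injected controls, plus a six-mouse mitomycin C group per dose in each experiment. % T/C = median survival treated/control × 100 at optimal dose; MED is the dose giving % T/C 125; TR = optimal dose/MED.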
# [3] = system: P388; experiment: (Percentage) Maximum effect on life span of mice against P388 murine leukemia when compared with control; format: functional, Mus musculus; outline: as §2
# [4] = system: P388; experiment: Minimum effective dose (MED) against P388 murine leukemia in mice; format: functional; details: Mus musculus, read-out: MED; outline: as §1
# [5] = (§3) Therapeutic ratio of optimal dose to minimum effective dose(MED); format: ADME; details: mouse; outline: as §1
# [6] = system: L1210; experiment: Average change in weight between treated and control groups at 24 mg/kg in mice infected with L1210 leukemia cells; format: functional, Mus musculus
# Outline: (§4)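 BDF₁ female mice received 10⁶ L1210 ascites cells, then a single injection on day 1 in distilled water containing Tween 80, six mice per dose. The control group had 36 mice. Median survival time is in days; % T/C = MST treated/MST control × 100, with 125 taken as significant. Weight change is the average weight difference between treated and control groups.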
# [7] = system: L1210; experiment: (§5) Average change in weight between treated and control groups at 3 mg/kg in mice infected with L1210 leukemia cells; format: functional, Mus musculus; outline: as §4
# [8] = system: L1210; experiment: Median survival time against L1210 murine leukemia at 12 mg/kg in mice when compared with control; format: functional, Mus musculus; outline: as §4
# [9] = system: L1210; experiment: Median survival time against L1210 murine leukemia at 24 mg/kg in mice when compared with control; format: functional, Mus musculus; outline: as §4
# [10] = system: L1210; experiment: Median survival time against L1210 murine leukemia at 3 mg/kg in mice when compared with control; format: functional, Mus musculus; outline: as §4
# [11] = system: L1210; experiment: Median survival time against L1210 murine leukemia at 6 mg/kg in mice when compared with control; format: functional, Mus musculus; outline: as §4
# [12] = system: L1210; experiment: Average change in weight between treated and control groups at 6 mg/kg in mice infected with L1210 leukemia cells; format: functional, Mus musculus
# Outline: (§6)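 L1210 ascites cells (10⁶) were implanted into BDF₁ female mice. Six mice per dose received a single injection on day 1 in distilled water containing Tween 80; the control group had 36 mice. Survivors were counted on days 5 and 30. %T/C = MST (days) treated/control × 100, with 125 as significant. Weight change is the average weight difference between treated and control groups.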
# [13] = system: L1210; experiment: Average change in weight between treated and control groups at 1.5 mg/kg in mice infected with L1210 leukemia cells; format: functional, Mus musculus; outline: as §6
# [14] = system: L1210; experiment: (§7) Average change in weight between treated and control groups at 12 mg/kg in mice infected with L1210 leukemia cells; format: functional, Mus musculus; outline: as §4
# [15] = system: L1210; experiment: Median survival time against L1210 murine leukemia at 1.5 mg/kg in mice when compared with control; format: functional, Mus musculus; outline: as §4
# [16] = as §7; format: functional, Mus musculus; outline: as §6
# [17] = system: L1210; experiment: as §5; format: functional, Mus musculus; outline: as §6; remark: listed apart in the source
# [18] = system: L1210; experiment: Median survival time against L1210 murine leukemia at 24 mg/kg in mice when compared with control; Toxic; format: functional, organism-based; design: dose 24 mg/kg; details: Mus musculus; outline: as §6
# [19] = as §3; format: ADME; details: mouse, p388; outline: as §2
SMILES,Dose [1],T/C [2],T/C [3],minimal effective dose [4],selectivity ratio [5],further results
COC1=C(C)C(=O)c2c(c(COC(N)=O)c3n2CCC3OC(=O)c2cccnc2)C1=O (centres undefined),6.4 mg/kg,211%,128%,6.4 mg/kg,1,–
CNC(=O)OC1CCn2c3c(c(CCl)c21)C(=O)C(OC)=C(C)C3=O (centres undefined),12.8 mg/kg,222%,139%,12.8 mg/kg,1,–
CC(=O)OC1CCn2c3c(c(COC(N)=O)c21)C(=O)C(N1CC1)=C(C)C3=O (centres undefined),6.4 mg/kg,224%,122%,–,–,–
COC1=C(C)C(=O)c2c(c(COC(N)=O)c3n2CCC3OC(C)=O)C1=O (centres undefined),6.4 mg/kg,229%,165%,0.8 mg/kg,8,–
COC1=C(C)C(=O)c2c(c(COC(N)=O)c3n2CCC3O)C1=O (centres undefined),6.4 mg/kg,181%,113%,–,–,–
CNC(=O)OC1CCn2c3c(c(COC(N)=O)c21)C(=O)C(OC)=C(C)C3=O (centres undefined),6.4 mg/kg,228%,167%,1.6 mg/kg,–,–
COC1=C(C)C(=O)c2c(c(COC(N)=O)c3n2CCC3OC(=O)C(C)(C)C)C1=O (centres undefined),51.2 mg/kg,183%,117%,–,–,–
COC1=C(C)C(=O)c2c(c(COC(N)=O)c3n2CCC3OC(=O)CCl)C1=O (centres undefined),6.4 mg/kg,224%,111%,–,–,–
CC1=C(N2CC2)C(=O)c2c(COC(N)=O)c3n(c2C1=O)CCC3OC(N)=O (centres undefined),51.2 mg/kg,183%,144%,0.8 mg/kg,64,Average weight change [6]: -3.2 g; Average weight change [7]: -1.1 g; T/C [8]: 134%; T/C [9]: 138%; T/C [10]: 112%; T/C [11]: 114%; Average weight change [12]: -1.6 g; Average weight change [13]: -0.6 g; Average weight change [14]: -2.4 g; T/C [15]: 108%
CO[C@@]12[C@H](COC(N)=O)C3=C(C(=O)C(C)=C(N)C3=O)N1C[C@@H]1N[C@@H]12 [MITOMYCIN],–,–,–,–,–,Average weight change [16]: -5.5 g; Average weight change [7]: -2.4 g; T/C [8]: 110%; T/C [10]: 122%; T/C [11]: 124%; Average weight change [12]: -3.6 g; Average weight change [13]: -1.2 g; T/C [15]: 108%
COc1c(C)c(O)c2c(c1O)c(COC(N)=O)c1n2C[C@@H]2[C@H]1N2C (some centres undefined),12.8 mg/kg,181%,213%,0.8 mg/kg,16,–
COC1=C(C)C(=O)c2c(c(COC(N)=O)c3n2CCC3OC(N)=O)C1=O (centres undefined),6.4 mg/kg,238%,163%,0.4 mg/kg,16,Average weight change [6]: -5.1 g; Average weight change [17]: -3.2 g; T/C [8]: 122%; T/C [18]: Toxic; T/C [10]: 118%; T/C [11]: 116%; Average weight change [12]: -1.7 g; Average weight change [13]: -1.4 g; Average weight change [14]: -3.4 g; T/C [15]: 114%
COC(=O)OC1CCn2c3c(c(COC(N)=O)c21)C(=O)C(OC)=C(C)C3=O (centres undefined),3.2 mg/kg,244%,150%,1.6 mg/kg,2,–
COC1=C(C)C(=O)c2c(c(COC(N)=O)c3n2CC/C3=N\O)C1=O,6.4 mg/kg,181%,150%,1.6 mg/kg,4,–
COC1=C(C)C(=O)c2c(c(COC(N)=O)c3n2CCC3)C1=O,51.2 mg/kg,183%,128%,51.2 mg/kg,–,selectivity ratio [19]: 1
